From the RNAGym collection of RNA variant scans (doi:10.1126/science.aae0568)
Variants at the floor of the assay were thinned out.

B1: tRNA (parent)
chain: GUUCCGUUGGCGUAAUGGUAACGCGUCUCCCUCCUAAGGAGAAGACUGCGGGUUCGAGUCCCGUACGGAACG

Variants of: B1
Experiment: yeast fitness relative to wild type (ratio to wild type); higher = fitter; tRNA-Arg(CCU), competitive growth, 37 C, YPD
Procedure, shortened: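 Variants of the tRNA-Arg(CCU) gene, chemically synthesised with a 3% per-site mutation rate at 69 sites, were placed at the native genomic locus in Saccharomyces cerevisiae. The pooled strains were competed in YPD at 37°C for 24 hours in six parallel replicates. Gene amplicons from the start population and from each end population were read by 100-nucleotide paired-end sequencing. Darwinian fitness relative to wild type came from changes in genotype frequencies; genotypes needed ≥ 100 starting reads, and estimates < 0.5 were set to 0.5.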

Variant	yeast fitness
G18A C22U	0.636
G17C U32C A42U	0.559
G18A C30U C55A	0.592
G18A C60A G67A	≤ 0.5
G18A A36C G48A	≤ 0.5
G18A C22A U28C A40C	≤ 0.5
G18A G25A C46U U59C G68A	≤ 0.5
G18A A57U G58C	≤ 0.5
G18A A20C C34U A36U G39C	0.539
G17C U35C G51A C66G	≤ 0.5
G17C G51C C66U	≤ 0.5
G18A G41C U54A G63A	≤ 0.5
G17C G63C	≤ 0.5
G18A A20G U26G G50C G63C	≤ 0.5
G18A C55G	0.554
G18A C55U	0.554
G18A G48A A57C U59C	≤ 0.5
G18A C34G C55G A65U	≤ 0.5
G17C G52C U64A	≤ 0.5
G18A A37G C61U	≤ 0.5
G17C G63C C66U	≤ 0.5
G18A C30U U47G	≤ 0.5
G18A C46U G50U C60G A70G	≤ 0.5
G18A C30A U32A U35G	≤ 0.5

Variant	yeast fitness
G18A C31U A70U	0.656
G18A C31U A70G	0.726
G17C G56C A57G G68U	0.571
G17C U19A C49G	0.517
G18A A36U	0.66
G18A A36U C61A	≤ 0.5
G17C U54C	0.536
G18A A57G G58C	0.63
G18A A43C C66G	0.505
G18A A45C C49U	0.667
G18A G25C A70U	0.555
G18A C31U G41A	0.647
G18A C49A A65U	0.558
G18A C27U A37G A70C	≤ 0.5
G18A A21C G39A C55U C60G A69U	0.523
G18A C24U U47G	≤ 0.5
G17C U53G A70U	0.564
G18A A20U A36U A65C	0.706
G18A A20U A42G	≤ 0.5
G18A C22G C27G C49U G58A	0.608
G18A C29U	0.813
G18A C62G G68U	≤ 0.5
G18A C62G G68C	≤ 0.5
G18A G68C	0.662

Variant	yeast fitness
G18A C30U A40G C46U	≤ 0.5
G18A C24G G38C	0.724
G18A A43U	0.637
G18A A21C C30U C34A	≤ 0.5
G18A C27A G68C	≤ 0.5
G18A C46U U59C G68A	0.53
G17C U28A C30A C31A	0.623
G18A G25C C30G G41U C55G	≤ 0.5
G18A C24A	0.564
G17U A40U A42U C49G G51A C66A G68C	0.536
G18A C46G	0.749
G18A C46A	0.692
G18A C46U	0.749
G18A C27U C31A	≤ 0.5
G18A A45C C55U C61G	≤ 0.5
G18A A42C A69U	0.542
G18A C22U A40C G68C	≤ 0.5
G18A C30G G38C	0.529
G18A C31A	0.554
G18A G51A A57U	0.536
G18A C30G	≤ 0.5
G18A A21U U32A G56A	0.561
G18A A42C G48A C60A	≤ 0.5
G18A C31G U47C	≤ 0.5

Variant	yeast fitness
G18A G51C	≤ 0.5
G18A G41C A42G U54A	≤ 0.5
G18A C34U G48A A65C	≤ 0.5
G17C U19C A40G U47G	≤ 0.5
G18A A20U A36U C62U	≤ 0.5
G18A C49U	0.892
G18A C34U C60U	≤ 0.5
G18A G25C A43U U59A G63A	≤ 0.5
G18A A20U C31U	0.545
G18A C27A	0.726
G17C G48C	0.709
G17C G51A G63C A69U	≤ 0.5
G18A A40G	0.74
G18A A20U C29G A37U	0.563
G18A C33U A57G	≤ 0.5
G18A G44A A57G	≤ 0.5
G18A C62U U64A	0.517
G18A G25A	0.665
G18A A20U C62A A70C	0.552
G17C U32A C46A	0.582
G18A A20G U35C G58A C60G	0.558
G18A A42C C61A	≤ 0.5
G18A A20G A69U	0.542
G18A G25A C31U	0.63

Variant	yeast fitness
G18A G44C	0.767
G18A G44A	0.637
G18A C46A G63C	0.604
G18A A40C U47G A65C	≤ 0.5
G18A G25C C30G G41U A57U	≤ 0.5
G18A C29U C30U A57G	≤ 0.5
G18A G41C A42C C49U	0.522
G18A C24A C31A	≤ 0.5
G18A C49U U54C	0.539
G17C U19C A20G G68U	≤ 0.5
G17C G58C	0.528
G18A G68C A69U	≤ 0.5
G18A C34U A36G	0.525
G18A G50C G56C	≤ 0.5
G18A C30G G44C	0.646
G18A C24G C27U C62U	≤ 0.5
G17C U47G C66U G67A A69U	≤ 0.5
G17C U26C C46U A65U	0.558
G17C U19C C24A U32C	≤ 0.5
G17C U32A C46A A69U	≤ 0.5
G17C G67C	0.723
G18A A20U C49G U54A G68U A69U	≤ 0.5
G18A G51C A65G	≤ 0.5
G18A C62A	0.513

Variant	yeast fitness
G18A A40U A42U A65C	0.534
G18A C31G G41A G52C C60U C62G C66G	≤ 0.5
G18A A43G A65C	0.595
G17C U47C	0.711
G18A C22A A37C G41C C55G U64A	≤ 0.5
G17U U35C A37U A57C	≤ 0.5
G18A G23A A43C U59A	≤ 0.5
G18A C34U	≤ 0.5
G18A C30G G41C	≤ 0.5
G17C U35A	≤ 0.5
G18A C33U C46G	0.634
G18A A42G	0.692
G18A A69C	0.926
G17C U26G G39C A40U	≤ 0.5
G18A A70U	0.956
G18A G50A	0.853
G18A G25C A43U	0.6
G18A G51A A70G	≤ 0.5
G18A C31G C34A U47C	≤ 0.5
G18A G67C	0.841
G18A G67A	0.675
G18A G67U	0.75
G18A G50C C55G C62A	0.561
G17C G51A A65C	≤ 0.5

Variant	yeast fitness
G18A C29U C31A C66U	≤ 0.5
G17C G48C G67C	≤ 0.5
G18A C30A U32A U35G G67A	≤ 0.5
G17C U19A C24G U26A C34U	≤ 0.5
G18A G44C A65U	0.537
G17C U53A G56A A57C A65C	≤ 0.5
G17U C29G	0.544
G17C G50A	0.616
G18A G25A C29G C34A G63C	≤ 0.5
G18A C31A G56C A69C	≤ 0.5
G17C U28A C34G G38A U59A	≤ 0.5
G18A A20U C22U U28A C33U G44C	0.524
G17U C24U	0.84
G18A C31G A70U	0.687
G18A C34U A40G U47C	≤ 0.5
G17C U19A A36C A37U C60G G67C	≤ 0.5
G17C G56C	0.633
G17C G56A	0.709
G18A C46U C49U U59C G68A	≤ 0.5
G17U U19G A37G C66U A69U	0.561
G18A G25C A43U A69C	≤ 0.5
G18A C30U A40U G44C	≤ 0.5
G17C U28C C55A C60A	≤ 0.5
